Rows were chosen to be rich in hits. Some 3.7% of all compounds tested hit in one or more screens of this group.
KCNK9 block – KCNK9 potassium channel inhibitors, primary screen, HEK293 cells, thallium flux; Potassium channel subfamily K member 9 (Homo sapiens), Q9NPC2; FluxOR thallium flux fluorescence; stronger effect = lower value; B-score at 10 µM; 310,000 compounds, 1.2% hits; AID 488922, 2010;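 active = ratio B-score over 3 SD below the library mean, with starting fluorescence within 5 SD of its mean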;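 also: negative B-score means less thallium flux so channel inhibition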
KCNQ1 pot – potentiators or activators of KCNQ1 channel, primary screen, cell-based, thallium flux, high-throughput; AID 2648, 2010; CHO-K1 KCNQ1, thallium flux FluxOR fluorescence; stronger effect = higher value; Potassium voltage-gated channel subfamily KQT member 1 (Homo sapiens), P51787; 310,000 compounds, 0.35% hits; B-score at 10 µM;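 active = fluorescence ratio B-score, a plate-corrected score, at least three library SD, with initial intensity B-score within 5 SD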
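assay system = KCNQ1-transfected CHO-K1 cells | medium = assay buffer with matched DMSO | probe or stimulus = depolarizing K+/Tl+ stimulus, K2SO4 and Tl2SO4 each 12.5 mM in 5x stock | dosing = single dose | incubation = dye 90 min, compound 20 min, room temperature | detection = kinetic FluxOR fluorescence, 10 s baseline plus 110 s post-stimulus | evaluation = ratio B score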
KCNK3 inh – human KCNK3 channel inhibitors, primary screen, CHO cells, FluxOR thallium flux, B-score; Potassium channel subfamily K member 3 (Homo sapiens), O14649; FluxOR fluorescence; stronger effect = lower value; B-score at 10 µM; 340,000 compounds, 0.84% hits;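 active = B-score under library mean minus 4 SD, starting fluorescence ratio at most library mean plus 5 SD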;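 also: more negative B-score means stronger inhibition of thallium flux through KCNK3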
hERG protect – hERG rescue from dofetilide block, primary screen, cell-based, CHO-hERG, FluxOR thallium flux, dofetilide IC70. dofetilide IC70 present. activation (rescue from dofetilide block), less the hit threshold, % at 10 µM. 310,000 compounds, 0.51% hits. AID 1511, 2009;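 active = activation above the mean of controls blocked by dofetilide plus 5 SD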;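 also: thallium influx through hERG after potassium depolarization seen as dye fluorescence rise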
Target sequence (Q12809 whole entry, looked up): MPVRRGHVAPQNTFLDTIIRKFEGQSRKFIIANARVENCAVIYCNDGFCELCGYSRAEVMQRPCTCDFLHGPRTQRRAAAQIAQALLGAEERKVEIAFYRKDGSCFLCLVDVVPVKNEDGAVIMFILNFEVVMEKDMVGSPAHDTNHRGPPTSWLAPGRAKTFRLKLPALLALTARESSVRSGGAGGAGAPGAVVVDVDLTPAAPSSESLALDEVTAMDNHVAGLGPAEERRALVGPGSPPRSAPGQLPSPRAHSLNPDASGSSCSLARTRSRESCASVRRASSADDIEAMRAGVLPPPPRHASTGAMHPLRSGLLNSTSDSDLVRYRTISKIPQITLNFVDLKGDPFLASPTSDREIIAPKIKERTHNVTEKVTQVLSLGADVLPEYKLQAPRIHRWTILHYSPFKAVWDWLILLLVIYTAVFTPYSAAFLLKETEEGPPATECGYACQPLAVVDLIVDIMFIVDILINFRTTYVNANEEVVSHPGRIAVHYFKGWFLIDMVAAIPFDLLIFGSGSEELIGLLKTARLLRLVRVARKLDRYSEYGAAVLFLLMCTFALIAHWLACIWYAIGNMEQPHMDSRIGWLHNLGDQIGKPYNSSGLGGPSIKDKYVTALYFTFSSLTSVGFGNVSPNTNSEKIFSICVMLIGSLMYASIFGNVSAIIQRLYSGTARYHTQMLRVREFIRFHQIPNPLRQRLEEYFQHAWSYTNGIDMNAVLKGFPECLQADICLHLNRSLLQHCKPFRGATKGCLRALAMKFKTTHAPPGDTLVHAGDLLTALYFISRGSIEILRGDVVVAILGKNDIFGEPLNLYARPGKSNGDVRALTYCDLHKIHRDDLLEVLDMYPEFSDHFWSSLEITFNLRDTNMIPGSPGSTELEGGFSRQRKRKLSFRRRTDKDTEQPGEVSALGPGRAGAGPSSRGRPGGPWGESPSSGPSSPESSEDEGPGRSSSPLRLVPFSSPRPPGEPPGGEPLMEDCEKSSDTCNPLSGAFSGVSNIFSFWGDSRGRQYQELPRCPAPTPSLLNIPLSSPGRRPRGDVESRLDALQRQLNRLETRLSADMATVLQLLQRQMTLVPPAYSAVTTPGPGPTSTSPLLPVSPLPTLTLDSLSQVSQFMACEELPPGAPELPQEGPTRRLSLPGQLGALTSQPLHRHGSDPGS
Kir21 inh – inhibitors of mouse Kir2.1 inward-rectifier potassium channel | Inward rectifier potassium channel 2 (Mus musculus), P35561 | HEK293-Kir2.1, FluxOR thallium flux fluorescence; stronger effect = lower value | B-score at 10 µM | 310,000 compounds, 0.85% hits;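 active = fluorescence ratio B-score at or below minus 3 SD of library scores, with starting-brightness B-score within 2 SD, cut at about -4.2 in these data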;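 also: channel flux triggered by added potassium and thallium sulfate stimulus; B-score of peak minus minimum fluorescence over baseline after thallium stimulus; more negative B-score means stronger Kir2.1 block with less thallium influx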
KCNQ1 inh – inhibitors of human KCNQ1 channel, primary screen, cell-based, thallium flux, high-throughput; Potassium voltage-gated channel subfamily KQT member 1 (Homo sapiens), P51787; CHO-K1 KCNQ1, FluxOR thallium flux fluorescence; stronger effect = higher value; B-score at 10 µM; 310,000 compounds, 1.3% hits; AID 2642, 2010;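 active = compounds whose thallium flux B-score, printed positive for inhibition, exceeds three library SD while starting fluorescence stays within three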;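 also: channel opened by potassium depolarization with thallium stimulus after 20 min compound exposure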
KCNK9 inh conf – KCNK9 potassium channel inhibitors, confirmation, HEK293 cells, thallium flux, duplicate | shares compounds with KCNK9 block | 4,900 compounds, 43% hits | inhibition, % at 10 µM | AID 492992, 2010 | FluxOR thallium flux fluorescence;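 active = thallium signal inhibited by more than 5 SD of the compound-free buffer control wells, on both duplicate plates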
Kir21 sel – mouse Kir2.1 channel inhibition, confirmation, selectivity assay for KCNK9 modulator project, cell-based, HEK293, thallium flux. shares compounds with KCNK9 block. Kir2.1 cells, FluxOR thallium flux fluorescence. inhibition, % at 10 µM. 4,900 compounds, 4% hits. AID 492993, 2010;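 active = thallium signal drop more than 5 SD beyond the mean of the no-compound control wells, seen in both duplicate plates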;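 also: signal is fluorescence rise after thallium addition divided by baseline fluorescence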
KCNK9 uninduced – thallium flux in non-induced HEK293 cells, confirmation, counter-screen for KCNK9 inhibitor project, cell-based, second counter screen, non-induced KCNK9-HEK293; shares compounds with KCNK9 block; FluxOR thallium flux; inhibition, % at 10 µM; 4,900 compounds, 40% hits; AID 492997, 2010;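 active = thallium signal drop beyond 5 SD of the untreated control mean, on both duplicate plates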
A number is an active result; - = inactive; . = no result given.

SMILES	KCNK9 block	KCNQ1 pot	KCNK3 inh	hERG protect	Kir21 inh	KCNQ1 inh	KCNK9 inh conf	Kir21 sel	KCNK9 uninduced
O=C1CCC(C(=O)N2CCC(CO)(Cc3ccc(Cl)cc3)CC2)=NN1	-	-	-	-	-	-	.	.	.
CCOC(=O)c1cc(-c2ccccc2)sc1NC(=O)C(C)C	-	-	-	-	-	-	.	.	.
Cc1cc(OCC(=O)N(C(C)C)C(C)C)ccc1Cl	-	-	-	5.0	-	-	-	-	-
CCOC(=O)c1c(C)c(C(=O)N2CCN(c3cccc(Cl)c3)CC2)c(C)n1C	-	-	-	-	-	-	-	-	-
CCOc1ccc(/C=C2/Sc3ccc(C(=O)NCC4CCCO4)cc3N(C)C2=O)cc1OC (centres undefined)	-	-	-	-	-	-	.	.	.
CC(C)Oc1ccc(/C=C/C(=O)NCC2COc3ccccc3O2)cc1 (centres undefined)	-	-	-	-	-	-	.	.	.
COc1cc(Cl)c(C)cc1NC(=O)CSc1cc(Cl)ccc1Cl	-9.8	-	-	-	-	-	56%	-	44%
CCC(C)n1c(SCC(=O)Nc2ccccc2C(F)(F)F)nc2ccsc2c1=O (centres undefined)	-8.9	-	-	-	-	-	26%	-	26%
O=S(=O)(c1ccc(F)cc1)N1CCN(CCc2ccccc2)CC1	-	-	-	-	-	-	-	-	-
CCc1ccccc1NC(=O)c1ccc(NCCc2ccccc2)c([N+](=O)[O-])c1	-8.71	-	-	-	-	-	-	-	30.5%
CC(C(=O)NC(=O)NC1CCCCC1)N1CCN(C(c2ccccc2)c2ccccc2)CC1 (centres undefined)	-	-	-	-	-	-	-	-	-
CCOC(=O)c1ccc(NCC(O)COc2ccccc2)cc1 (centres undefined)	-	-	-	-	-	-	.	.	.
CN(C)c1ccc(C(=O)c2ccc(N(C)C)c3ccccc23)cc1	-	-	-	-	-	-	-	-	-
O=C1c2ccccc2C(=O)N1CCC#Cc1ccc2cc(CCCO)oc(=O)c2c1	.	.	-	.	.	.	.	.	.
CCOc1cccc(C(=O)NC(=S)Nc2ccc3c(c2)OCCO3)c1	-	-	-	-	-	-	-	-	-
CCn1c(SCc2ccc(Cl)cc2Cl)nc2nc3c(cc2c1=O)CCCC3	-	-	-	-	-	-	-	-	-
O=C(CC(=O)c1ccccc1[N+](=O)[O-])c1ccccc1	-	-	.	-	-	-	.	.	.
CC(=O)Nc1c2c(nn1-c1ccc(Cl)cc1)CSC2	-	-	-	-	-	-	.	.	.
COc1ccc(NC(=O)CNC(=O)C23CC4CC(CC(C4)C2)C3)c(OC)c1	-	-	-	-	-	-	.	.	.
COc1cccc(NC(=O)N(CCCN2CCOCC2)C(C)c2cc3cccc(OC)c3o2)c1 (centres undefined)	-8.3	-	-	-	-	-	40%	-	31%
CCOC(=O)N/N=C/c1cc(C)n(-c2cccc3ccccc23)c1C	-8.3	-	-	-	-	-	48%	-	36%
CCOC(=O)[C@@H]1[C@H]2COc3ccc(Br)cc3[C@@H]2N2C(=O)N(c3ccccc3)C(=O)[C@@]12C	-9.05	-	-	-	-	-	52.0%	-	30.5%
NC(=O)c1ccccc1N/C=C/C(=O)c1ccccc1	-	-	-	-	-	-	.	.	.
Cc1cc(C)c(S(=O)(=O)c2ccccc2C)c(OCC(C)(C)C)n1	-10.5	-	-	-	-	-	43.5%	-	53.0%
Cc1nn(-c2ccccc2)c(N)c1Sc1ccc([N+](=O)[O-])cc1	-13	-	-	-	-	-	73%	-	34%
SMILES	KCNK9 block	KCNQ1 pot	KCNK3 inh	hERG protect	Kir21 inh	KCNQ1 inh	KCNK9 inh conf	Kir21 sel	KCNK9 uninduced
CCOC(=O)/C(=N\Nc1ccccc1Cl)N(C)C1CCCCC1	-8.8	-	-	-	-	-	64%	-	50%
COc1cccc(C2CCCN2Cc2nc(CCC(C)C)no2)c1 (centres undefined)	-	-	-	-	-	-	-	-	-
Cc1ccc(C)c(N2CCN(C(=O)c3cc4c(C)nc5ccccc5c4o3)CC2)c1	-8.79	-	-	-	-	-	35.0%	-	-
COCCn1cnc2c(c1=O)c1nc3ccccc3nc1n2/N=C/c1cccc(OC)c1	-9.7	-	-	-	-	-	-	-	-
Cc1cccc(NC(=O)CCN2C(=O)c3ccccc3S2(=O)=O)c1C	-	-	-	-	-	-	.	.	.
CCOC(=O)C1=NN(C(=O)COc2ccccc2)C(O)(c2ccc(Br)cc2)C1 (centres undefined)	-11	-	-	-	-	-	-	-	-
CCOCCCNC(=O)CN1CCN(Cc2ccc(Cl)cc2)C1=O	-	-	-	-	-	-	.	.	.
CCOC(=O)[C@@H]1[C@H]2COc3ccc(Br)cc3[C@@H]2N2C(=O)N(c3cccc(F)c3)C(=O)[C@@]12C	-10	-	-	-	-	-	64%	-	26%
COc1ccc(CNCC(O)(c2ccccc2)c2ccc(F)cc2)cc1OC (centres undefined)	-	-	-	-	-	-	.	.	.
CCN(CC)S(=O)(=O)c1cccc(-c2nnc(SCCOc3ccc(Cl)cc3)o2)c1	-9.96	-	-	-	-	-	48.5%	-	-
Cc1ccc(NC(=O)c2sccc2SCc2cccc(C(F)(F)F)c2)cc1	-14	-	-	-	-	10	64%	48%	50%
CN=C1S/C(=C\c2cccc(Cl)c2Cl)C(=O)N1C	-	-	-	-	-	-	.	.	.
Oc1ccc(NCc2ccccc2OCc2ccccc2F)cc1	-	-	-	-	-	-	.	.	.
O=C(/C=C/c1ccccc1)NC(NC(=S)Nc1cc(Cl)ccc1Cl)C(Cl)(Cl)Cl (centres undefined)	-	-	-	-	-	11	-	-	-
Cc1cccc(/C(N)=N/OC(=O)CCCN2C(=O)c3ccccc3C2=O)c1	-	-	-	-	-	-	-	-	-

High-throughput results as filed in PubChem BioAssay.
